One may read the Ki as a measure of affinity in units of concentration, obtained from inhibition or displacement.

Consider one molecule from ChEMBL document CHEMBL2163218, “Design, synthesis, and biological and structural evaluations of novel HIV-1 protease inhibitors to combat drug resistance” (J Med Chem, 2012).

One experiment concerns the target Protease (Human immunodeficiency virus 1, UniProt Q9YQ12). The experiment is described as follows: Inhibition of wild type HIV1 protease by FRET assay. An outline of the steps:
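Recombinant HIV-1 protease Q7K, desalted into 20 mM sodium acetate pH 5, apparent concentration ~50 nM (UV 280 nm). Inhibitors in DMSO, 12 concentrations, added with protease to buffer pH 4.7 (0.1 M NaOAc, 1 M NaCl, 1 mM EDTA, 1 mM DTT, 2% DMSO, 1 mg/mL BSA). Cleavage started by injecting EDANS/DABCYL peptide substrate. Ki from initial velocities fitted to the Morrison equation.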

Experiment [1] has as its target Human immunodeficiency virus type 1 protease (Human immunodeficiency virus 1, UniProt Q72874, A71V/I50V). As to the kind of experiment: Inhibition of HIV1 protease I50V, A71V mutant by FRET assay.
For experiment [2], the target named is Human immunodeficiency virus type 1 protease (Human immunodeficiency virus 1, UniProt Q72874, A71V/G73S/I84V/L10I/L63P/L90M). The experiment is described as follows: Inhibition of HIV1 protease L10I, L63P, A71V, G73S, I84V, L90M mutant by FRET assay.
Experiment [3] concerns the target Human immunodeficiency virus type 1 protease (Human immunodeficiency virus 1, UniProt Q72874, G48V/I54V/L10I/L63P/V82A). As to the kind of experiment: Inhibition of HIV1 protease L10I, G48V, I54V, L63P and V82A mutant by FRET assay.

Protease, sequence (Q9YQ12 whole entry): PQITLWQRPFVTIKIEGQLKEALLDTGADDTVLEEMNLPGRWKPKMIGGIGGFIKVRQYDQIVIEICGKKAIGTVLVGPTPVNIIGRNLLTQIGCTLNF

Consider `CCCCCN(C[C@@H](O)[C@H](Cc1ccccc1)NC(=O)O[C@H](C)CC(=O)OC)S(=O)(=O)c1ccc2ncsc2c1`, for which the Ki worked out at 11.4 nM at Protease, 120 nM in experiment [1], 45.9 nM in experiment [2] and 180 nM in experiment [3].
